Measured values taken from ChEMBL document CHEMBL5252539, “In vitro biological evaluation of new antimycobacterial salicylanilide-tuftsin conjugates” (Eur J Med Chem, 2017).
The source made the active and inactive calls. No cut-off for these calls is given here. *1 amine or outer side, *2 acyl side, *3 side chain or, on linkers, in order; H or OH if unused. Where a SMILES comes first, the peptide text is derived from it. [ ]: non-standard residue; d: D form. The star is where a group is joined. X4 = O=C(Nc1ccc(C(F)(F)F)cc1)c1cc(/C=N\OCC(=O)*)ccc1O; X1 = C/C(=N\OCC(=O)[*:2])c1ccc(N[*:1])cc1; Benzoyl(5-Br-2-OH) = O=C(c1cc(Br)ccc1O)*; Palmitoyl = CCCCCCCCCCCCCCCC(=O)*; Decanoyl = CCCCCCCCCC(=O)*; Butyryl = CCCC(=O)*

System: Mycobacterium tuberculosis
Experiment: Antimycobacterial activity against isoniazid and rifampicin resistant Mycobacterium tuberculosis A8 ATCC 35822 assessed as reduction in colony forming unit after 28 days by serial dilution method
Assay type: functional, organism-based
Settings: time 28.0 day
Method in brief: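 After the 4-week MIC incubation in Sula semisynthetic medium (pH 6.5), growth inhibition confirmed by plating on Löwenstein-Jensen solid medium and counting colony forming units.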

Row | SMILES | Activity
1 | C[C@@H](O)[C@H](NC(=O)CNC(=O)[C@H](CCCCN)NC(=O)[C@@H]1CCCN1C(=O)[C@H](CCCCN)NC(=O)[C@@H](NC(=O)CNC(=O)[C@H](CCCCN)NC(=O)[C@@H]1CCCN1C(=O)[C@H](CCCCN)NC(=O)[C@@H](NC(=O)CNC(=O)[C@H](CCCCN)NC(=O)[C@@H]1CCCN1C(=O)[C@H](CCCCN)NC(=O)[C@@H](NC(=O)CO/N=C\c1ccc(O)c(C(=O)Nc2ccc(C(F)(F)F)cc2)c1)[C@@H](C)O)[C@@H](C)O)[C@@H](C)O)C(=O)N[C@@H](CCCCN)C(=O)N1CCC[C@H]1C(=O)N[C@@H](CCCCN)C(=O)NCC(N)=O (X4-TKPKGTKPKGTKPKGTKPKG-NH2) | Active
2 | C/C(=N\OCC(=O)N[C@H](C(=O)N[C@@H](CCCCN)C(=O)N1CCC[C@H]1C(=O)N1CCC[C@@H]1C(=O)N[C@H](CCCNC(=N)N)C(=O)O)[C@@H](C)O)c1ccc(NC(=O)c2cc(Br)ccc2O)cc1 | Active
3 | CCCCCCCCCCCCCCCC(=O)NCCCC[C@H](NC(=O)[C@@H]1CCCN1C(=O)[C@H](CCCCN)NC(=O)[C@@H](NC(=O)CO/N=C(\C)c1ccc(NC(=O)c2cc(Br)ccc2O)cc1)[C@@H](C)O)C(=O)NCC(N)=O ({Benzoyl(5-Br-2-OH)}-[X1]TKPK(Palmitoyl)G-NH2) | Active
4 | CCCC(=O)NCCCC[C@H](NC(=O)[C@@H]1CCCN1C(=O)[C@H](CCCCN)NC(=O)[C@@H](NC(=O)CO/N=C(\C)c1ccc(NC(=O)c2cc(Br)ccc2O)cc1)[C@@H](C)O)C(=O)NCC(=O)N[C@H](C(=O)N[C@@H](CCCCN)C(=O)N1CCC[C@H]1C(=O)N[C@@H](CCCCN)C(=O)NCC(=O)N[C@H](C(=O)N[C@@H](CCCCN)C(=O)N1CCC[C@H]1C(=O)N[C@@H](CCCCN)C(=O)NCC(=O)N[C@H](C(=O)N[C@@H](CCCCN)C(=O)N1CCC[C@H]1C(=O)N[C@@H](CCCCN)C(=O)NCC(N)=O)[C@@H](C)O)[C@@H](C)O)[C@@H](C)O ({Benzoyl(5-Br-2-OH)}-[X1]TKPK(Butyryl)GTKPKGTKPKGTKPKG-NH2) | Active
5 | C/C(=N\OCC(=O)N[C@H](C(=O)N[C@@H](CCCCN)C(=O)N1CCC[C@H]1C(=O)N[C@@H](CCCCN)C(=O)NCC(=O)N[C@H](C(=O)N[C@@H](CCCCN)C(=O)N1CCC[C@H]1C(=O)N[C@@H](CCCCN)C(=O)NCC(N)=O)[C@@H](C)O)[C@@H](C)O)c1ccc(NC(=O)c2cc(Br)ccc2O)cc1 ({Benzoyl(5-Br-2-OH)}-[X1]TKPKGTKPKG-NH2) | Active
6 | CCCCCCCCCC(=O)NCCCC[C@H](NC(=O)[C@@H]1CCCN1C(=O)[C@H](CCCCN)NC(=O)[C@@H](NC(=O)CO/N=C(\C)c1ccc(NC(=O)c2cc(Br)ccc2O)cc1)[C@@H](C)O)C(=O)NCC(=O)N[C@H](C(=O)N[C@@H](CCCCN)C(=O)N1CCC[C@H]1C(=O)N[C@@H](CCCCN)C(=O)NCC(=O)N[C@H](C(=O)N[C@@H](CCCCN)C(=O)N1CCC[C@H]1C(=O)N[C@@H](CCCCN)C(=O)NCC(=O)N[C@H](C(=O)N[C@@H](CCCCN)C(=O)N1CCC[C@H]1C(=O)N[C@@H](CCCCN)C(=O)NCC(N)=O)[C@@H](C)O)[C@@H](C)O)[C@@H](C)O ({Benzoyl(5-Br-2-OH)}-[X1]TKPK(Decanoyl)GTKPKGTKPKGTKPKG-NH2) | Active
7 | C/C(=N\OCC(=O)NCC(=O)N[C@@H](Cc1ccccc1)C(=O)N[C@@H](CC(C)C)C(=O)NCC(=O)N[C@H](C(=O)N[C@@H](CCCCN)C(=O)N1CCC[C@@H]1C(=O)N1CCC[C@H]1C(=O)N[C@H](CCCNC(=N)N)C(=O)O)[C@@H](C)O)c1ccc(NC(=O)c2cc(Br)ccc2O)cc1 | Active
8 | C/C(=N\OCC(=O)NCC(=O)N[C@@H](Cc1ccccc1)C(=O)N[C@@H](CC(C)C)C(=O)NCC(=O)N[C@H](C(=O)N[C@@H](CCCCN)C(=O)N1CCC[C@@H]1C(=O)N[C@H](CCCCN)C(=O)NCC(=O)N[C@@H](C(=O)N[C@H](CCCCN)C(=O)N1CCC[C@H]1C(=O)N[C@H](CCCCN)C(=O)NCC(=O)N[C@@H](C(=O)N[C@@H](CCCCN)C(=O)N1CCC[C@@H]1C(=O)N[C@H](CCCCN)C(=O)NCC(=O)N[C@@H](C(=O)N[C@H](CCCCN)C(=O)N1CCC[C@H]1C(=O)N[C@H](CCCCN)C(=O)NCC(N)=O)[C@H](C)O)[C@H](C)O)[C@H](C)O)[C@@H](C)O)c1ccc(NC(=O)c2cc(Br)ccc2O)cc1 | Active
